Measured values taken from ChEMBL document CHEMBL1158096, “Cytotoxic triterpenoids from the leaves of Microtropis fokienensis” (J Nat Prod, 2006).
≈ marks a conversion by molar mass, not a printed value. Calls of active or inactive are those of the source. The rule behind the calls is not given here.

Experiments:
HepG2 = assay: (§1) Cytotoxicity against human Hep G2 cells after 3 days by MTT method; assay type: functional, cell-based
Procedure, shortened: (§2)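 Freshly trypsinized cells seeded at 5000-10 000 per well; compounds added from DMSO stocks. After 3 days in culture, attached cells incubated with MTT ([…], 1 h), solubilized in DMSO, absorbance read at 550 nm. IC50 = concentration reducing cell growth by 50%. Mean of two to three separate experiments, each in triplicate.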

Hep 3B2 = assay: (§3) Cytotoxicity against human Hep3B cells after 3 days by MTT method; assay type: functional, cell-based; procedure, shortened: as §2
MCF7 = assay: Cytotoxicity against human MCF7 cells after 3 days by MTT method; assay type: functional, cell-based; procedure, shortened: as §2
MDA-MB-231 = assay: Cytotoxicity against human MDA-MB-231 cells after 3 days by MTT method; assay type: functional, cell-based; procedure, shortened: as §2
A549 = assay: Cytotoxicity against human A549 cells after 3 days by MTT method; assay type: functional, cell-based; procedure, shortened: as §2
[1] = as §1; assay type: functional, cell-based; conditions: HepG2, 72 h; procedure, shortened: as §2
[2] = as §3; assay type: functional, cell-based, Hep 3B2; conditions: 72 h; procedure, shortened: as §2

Structure (SMILES) | Activity (HepG2) | Activity (Hep 3B2) | Activity (MCF7) | Activity (MDA-MB-231) | Activity (A549) | IC50 [1] [µg/mL] | IC50 [2] [µg/mL]
C[C@H]1[C@H](C)CC[C@]23CO[C@@]4(C=C[C@@H]5[C@@]6(C)CC[C@H](O)C(C)(C)[C@@H]6CC[C@@]5(C)[C@]4(C)C[C@@H]2O)[C@H]13 | inactive | inactive | inactive | inactive | inactive |  | 
O=c1c(O)c(-c2ccc(O)cc2)oc2cc(O)cc(O)c12 | inactive | inactive | inactive | inactive | inactive |  | 
C=C(CO)[C@@H]1CC[C@]2(C)CC[C@]3(C)[C@H](CC[C@@H]4[C@@]5(C)CC[C@H](O)C(C)(C)[C@@H]5CC[C@]43C)[C@@H]12 | inactive | inactive | inactive | inactive | inactive |  | 
CC1(C)C(=O)CC[C@]2(C)[C@H]3C=C[C@]45OC[C@@]6(CC[C@](C)(CO)C[C@H]64)CC[C@@]5(C)[C@]3(C)CC[C@@H]12 | inactive | inactive | inactive | inactive | inactive |  | 
C[C@H]1[C@H](C)CC[C@@]23CC[C@]4(C)[C@@](C=C[C@@H]5[C@@]6(C)CC[C@H](O)C(C)(C)[C@@H]6CC[C@]54C)(OC2)[C@H]13 | inactive | inactive | inactive | inactive | inactive |  | 
CO[C@@H]1C=C2[C@@H]3[C@@H](C)[C@H](C)CC[C@]3(C)CC[C@@]2(C)[C@]2(C)CC[C@H]3C(C)(C)[C@@H](O)CC[C@]3(C)[C@@H]12 | inactive | inactive | inactive | inactive | inactive |  | 
C[C@H]1[C@H](C)CC[C@@]23CC[C@]4(C)[C@@](C=C[C@@H]5[C@@]6(C)CC[C@H](O)[C@@](C)(CO)[C@@H]6CC[C@]54C)(OC2)[C@H]13 | inactive | inactive | inactive | inactive | inactive |  | 
CO[C@@H]1C=C2[C@@H]3[C@@H](C)[C@H](C)CC[C@]3(CO)CC[C@@]2(C)[C@]2(C)CC[C@H]3C(C)(C)[C@@H](O)CC[C@]3(C)[C@@H]12 |  | inactive | inactive | inactive | inactive | 4.6 (≈ 9.73 µM) | 
Oc1cc(O)c2c(c1)O[C@H](c1ccc(O)c(O)c1)[C@H](O)C2 | inactive | inactive | inactive | inactive | inactive |  | 
CC1(C)CC[C@@]23CC[C@]4(C)[C@@](C=C[C@@H]5[C@@]6(C)CC[C@H](O)C(C)(C)[C@@H]6CC[C@]54C)(OC2)[C@@H]3C1 | inactive | inactive | inactive | inactive | inactive |  | 
C[C@H]1[C@H](C)CC[C@]2(CO)CC[C@]3(C)C(=CC[C@@H]4[C@@]5(C)CC[C@H](O)C(C)(C)[C@@H]5CC[C@]43C)[C@H]12 | inactive | inactive | inactive | inactive | inactive |  | 
C[C@H]1[C@H](C)CC[C@@]23CC[C@@]4(C)[C@]5(C)CC[C@@H]6[C@](C)(CC[C@H](O)[C@@]6(C)CO)[C@H]5CC(=O)[C@]4(OC2)[C@H]13 [MICROFOKIENOXANE C] |  |  | inactive | inactive | inactive | 3.8 (≈ 8.04 µM) | 4.5 (≈ 9.52 µM)
C=C(CO)[C@@H]1CC[C@]2(CO)CC[C@]3(C)[C@H](CC[C@@H]4[C@@]5(C)CC[C@H](O)C(C)(C)[C@@H]5CC[C@]43C)[C@@H]12 | inactive | inactive | inactive | inactive | inactive |  | 
COC(=O)/C=C/c1ccc(O)cc1 | inactive | inactive | inactive | inactive | inactive |  | 
